Measurements from ChEMBL document CHEMBL1287787, “Design and synthesis of disubstituted thiophene and thiazole based inhibitors of JNK” (Bioorg Med Chem Lett, 2010).

What was measured:
[1] = Metabolic stability in human liver microsomes assessed as compound remaining after 30 mins; type: ADME, Microsome; conditions: read-out: Stability
In short: (§1)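 Test compound incubated with mouse or human liver microsomes for 30 min. Read-out is the percent of parent compound remaining at the end of the incubation.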

[2] = molecular target: Mitogen-activated protein kinase 10 (Homo sapiens, UniProt P53779); test: Inhibition of recombinant JNK3 after 60 mins by TR-FRET assay
[3] = molecular target: Mitogen-activated protein kinase 9 (Homo sapiens, UniProt P45984); test: Inhibition of recombinant JNK2 after 60 mins by TR-FRET assay
[4] = Metabolic stability in mouse liver microsomes assessed as compound remaining after 30 mins; type: ADME, Microsome; conditions: read-out: Stability; in short: as §1
[5] = molecular target: Mitogen-activated protein kinase 8 (Homo sapiens, UniProt P45983); test: Inhibition of recombinant JNK1 after 60 mins by TR-FRET assay
[6] = molecular target: Mitogen-activated protein kinase 14 (Homo sapiens, UniProt Q16539); test: Inhibition of recombinant p38alpha after 60 mins by TR-FRET assay
MDCK = test: Efflux ratio of permeability from […] side in MDCK cells expressing p-gp after 120 mins; type: ADME, cell-based, Canis lupus familiaris; conditions: dog, 2 h
[7] = molecular target: Mitogen-activated protein kinase 1 (Homo sapiens, UniProt P28482); test: Inhibition of recombinant Erk2 after 60 mins by TR-FRET assay
MDR1 = test: Permeability from apical to basolateral side of MDCK cells expressing MDR1 after 120 mins; type: ADME, cell-based, Canis lupus familiaris; conditions: dog, read-out: permeability
[8] = Solubility of compound in Hank's buffered salt solution; type: physicochemical

Mitogen-activated protein kinase 8, sequence (P45983 whole entry): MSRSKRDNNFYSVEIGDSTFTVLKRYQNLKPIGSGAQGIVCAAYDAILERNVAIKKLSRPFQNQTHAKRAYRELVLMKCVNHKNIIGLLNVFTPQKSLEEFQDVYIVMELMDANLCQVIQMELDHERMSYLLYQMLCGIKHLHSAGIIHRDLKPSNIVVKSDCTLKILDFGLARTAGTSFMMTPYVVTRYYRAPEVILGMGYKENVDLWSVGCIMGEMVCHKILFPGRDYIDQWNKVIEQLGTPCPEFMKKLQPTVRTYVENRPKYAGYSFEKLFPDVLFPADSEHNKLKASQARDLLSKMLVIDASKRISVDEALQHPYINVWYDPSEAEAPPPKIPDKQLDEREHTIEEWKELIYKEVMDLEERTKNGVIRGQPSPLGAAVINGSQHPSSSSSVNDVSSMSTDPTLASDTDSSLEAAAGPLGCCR
Mitogen-activated protein kinase 1, sequence (P28482 whole entry): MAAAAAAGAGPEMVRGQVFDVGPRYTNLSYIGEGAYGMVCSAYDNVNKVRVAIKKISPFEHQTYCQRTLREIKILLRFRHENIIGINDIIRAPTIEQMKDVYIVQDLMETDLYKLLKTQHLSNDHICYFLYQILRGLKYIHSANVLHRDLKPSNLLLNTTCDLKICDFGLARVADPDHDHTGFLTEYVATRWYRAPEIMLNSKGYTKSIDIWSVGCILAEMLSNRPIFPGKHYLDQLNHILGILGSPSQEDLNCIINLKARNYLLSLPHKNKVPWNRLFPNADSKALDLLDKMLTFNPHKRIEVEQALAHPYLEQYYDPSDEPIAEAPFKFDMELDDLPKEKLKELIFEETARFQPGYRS
Mitogen-activated protein kinase 14, sequence (Q16539 whole entry): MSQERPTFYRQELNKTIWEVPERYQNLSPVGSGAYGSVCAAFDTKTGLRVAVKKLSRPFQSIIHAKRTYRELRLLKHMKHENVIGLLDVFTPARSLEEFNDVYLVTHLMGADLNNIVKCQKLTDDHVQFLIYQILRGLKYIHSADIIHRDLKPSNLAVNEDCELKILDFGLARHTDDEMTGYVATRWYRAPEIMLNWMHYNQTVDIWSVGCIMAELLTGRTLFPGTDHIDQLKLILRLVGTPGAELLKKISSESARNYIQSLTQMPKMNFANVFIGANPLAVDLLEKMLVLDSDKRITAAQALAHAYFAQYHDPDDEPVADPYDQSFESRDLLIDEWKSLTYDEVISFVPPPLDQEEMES
Mitogen-activated protein kinase 10, sequence (P53779 whole entry): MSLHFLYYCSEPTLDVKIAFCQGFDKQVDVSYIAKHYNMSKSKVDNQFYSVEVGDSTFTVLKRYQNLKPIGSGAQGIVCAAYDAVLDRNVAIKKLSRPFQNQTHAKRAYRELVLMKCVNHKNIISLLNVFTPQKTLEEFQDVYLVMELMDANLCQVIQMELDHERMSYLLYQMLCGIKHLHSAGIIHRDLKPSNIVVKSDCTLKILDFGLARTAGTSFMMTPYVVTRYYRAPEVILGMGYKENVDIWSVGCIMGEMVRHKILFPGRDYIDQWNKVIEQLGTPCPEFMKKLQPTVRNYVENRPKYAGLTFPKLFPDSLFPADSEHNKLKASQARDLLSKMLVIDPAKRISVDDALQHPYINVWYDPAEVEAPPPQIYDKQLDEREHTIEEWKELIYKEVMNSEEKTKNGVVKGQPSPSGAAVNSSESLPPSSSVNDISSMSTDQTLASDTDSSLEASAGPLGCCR
Mitogen-activated protein kinase 9, sequence (P45984 whole entry): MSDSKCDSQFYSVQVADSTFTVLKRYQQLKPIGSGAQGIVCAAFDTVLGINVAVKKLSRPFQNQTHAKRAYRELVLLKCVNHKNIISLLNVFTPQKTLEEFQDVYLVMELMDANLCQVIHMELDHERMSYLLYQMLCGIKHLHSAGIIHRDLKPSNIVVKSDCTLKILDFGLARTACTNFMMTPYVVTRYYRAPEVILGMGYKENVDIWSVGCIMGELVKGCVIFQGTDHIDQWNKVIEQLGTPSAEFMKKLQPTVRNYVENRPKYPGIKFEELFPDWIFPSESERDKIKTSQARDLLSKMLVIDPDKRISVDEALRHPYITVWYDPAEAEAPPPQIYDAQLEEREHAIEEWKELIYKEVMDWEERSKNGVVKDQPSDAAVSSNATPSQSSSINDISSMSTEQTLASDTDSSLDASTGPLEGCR

| remaining at 0.5 h [1] [%] | IC50 [2] [nM] | IC50 [3] [nM] | remaining at 0.5 h [4] [%] | IC50 [5] [nM] | IC50 [6] [nM] | Ratio (MDCK) | IC50 [7] [nM] | Papp A→B at 2 h (MDR1) [×10⁻⁶ cm/s] | solubility [8] [µM] | SMILES |
| --- | --- | --- | --- | --- | --- | --- | --- | --- | --- | --- |
| 1 | 31500 | > 50000 | 1 | 30300 |  |  |  |  |  | Cc1nc(-c2sccc2NC(=O)Cc2cccc3ccccc23)n(C)n1 |
| 14 | 820 | 2600 | 15 | 710 | > 50000 | 5 | 24000 |  |  | O=C(Cc1cccc2cnccc12)Nc1scnc1-c1ncn[nH]1 |
|  | 610 | 3100 |  | 270 | > 50000 |  | > 50000 |  |  | COC(=O)c1sccc1NC(=O)Cc1cccc2cnccc12 |
| 87 |  | 8700 | 44 |  | > 50000 |  | > 50000 | 24.3 |  | COc1ccc(CC(=O)Nc2ccsc2-c2nc(N)n[nH]2)cc1 |
| 7 | 5300 | 27100 | 1 | 3200 |  |  |  |  |  | O=C(Cc1cccc2ccccc12)Nc1ccsc1-c1nnco1 |
| 4 | 2100 | 16300 | 0 | 1800 |  |  |  |  |  | Cc1nnc(-c2sccc2NC(=O)Cc2cccc3ccccc23)o1 |
| 2 | 470 | 2000 | 3 | 410 | > 50000 | 0.73 | > 50000 |  |  | O=C(Cc1cccc2cnccc12)Nc1scnc1-c1cnccn1 |
| 1 | 550 | 2400 | 1 | 250 |  |  |  |  |  | Cc1n[nH]c(-c2sccc2NC(=O)Cc2cccc3ccccc23)n1 |
| 4 | 160 | 940 | 1 | 140 | > 50000 | 1.1 | > 50000 | 26.1 | 90 | O=C(Cc1cccc2cnccc12)Nc1ccsc1-c1cscn1 |
| 0 | 1500 | 5000 | 1 | 830 |  |  |  | 15 |  | COc1ccc(CC(=O)Nc2ccsc2-n2nccn2)cc1 |
| 0 | 42500 | > 50000 | 0 | 24100 |  |  |  |  |  | Cn1ccc(-c2sccc2NC(=O)Cc2cccc3ccccc23)n1 |
